Out of some 2,500 compounds screened, about 1,500 (60%) were called active. So high a share suggests a set chosen from earlier hits. This is one part of a sample in which actives are shown more often than they occur.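 How the source made its calls: active means inhibition of at least 30% at 20 µM; inactive means the rest.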
The compounds below were run against Carboxy-terminal domain RNA polymerase II polypeptide A small phosphatase 1 (Homo sapiens) (UniProt Q9GZU7) (assay: SCP1 dephosphorylation blockade at one dose – biochemical, colorimetric, single concentration, confirmation (AID 540281;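 further: plate controls were DMSO with enzyme for no effect and buffer wells lacking enzyme for full effect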)). Conditions: recombinant SCP-1 catalytic domain, phosphate release, malachite green absorbance; at 20 µM; active compounds read high.
Chain of Carboxy-terminal domain RNA polymerase II polypeptide A small phosphatase 1 (Homo sapiens) (Q9GZU7 76-261 limits assumed): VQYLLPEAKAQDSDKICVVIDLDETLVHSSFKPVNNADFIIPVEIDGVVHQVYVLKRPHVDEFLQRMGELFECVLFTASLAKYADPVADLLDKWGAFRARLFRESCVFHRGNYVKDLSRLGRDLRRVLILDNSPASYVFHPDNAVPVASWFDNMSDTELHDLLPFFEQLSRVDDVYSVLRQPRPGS
Outline: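 Material: SCP-1 enzyme, residues 76-261; Times: 45 min phosphatase reaction at RT; Reagent: Phospho-17-mer peptide substrate; Dosing: single 20 µM final compound concentration, 1.0% DMSO; Medium: Acidic Tris acetate with 10 mM MgCl2 and Tween-20, pH 5.5; Technique: absorbance at 630 nm, free phosphate colorimetry.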

Q: With O=C(O)CCn1cc(C=C2C(=O)NC(=S)NC2=O)c(-c2cccc(Br)c2)n1 as the compound, how does the inhibition read?
A: 40% (active)

Q: How did the inhibition turn out when COc1ccccc1N=C1SCCCN1C was run?
A: 81.9% (active)

Q: With O=c1[nH]c(=O)n(CCc2ccc(F)cc2)c(O)c1/C=N/N1CCCCC1 as the compound, how does the inhibition read?
A: 34.8% (active)
